The results in this text go back to ChEMBL document CHEMBL1125029, “Chemical and biochemical studies of 2-propynylpyrrolidine derivatives. Restricted-rotation analogues of N-methyl-N-(1-methyl-4-pyrrolidino-2-butynyl)acetamide (BM-5)” (J Med Chem, 1990).

Experiment [1] deals with Muscarinic acetylcholine receptor. Nature of the experiment: (§1) Binding activity against Muscarinic acetylcholine receptor in rat cortex, using [3H]QNB as a radioligand. The experiment is classed as tissue-based. The gist of the method:
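Radioligand 250 pM (30.0 Ci/mmol). Competitor at final 10^-12 to 10^-3 M. 10 μM atropine defines nonspecific binding. Filtration on PEI-soaked GF/B filters, scintillation counting. Apparent Ki from one-site competitive nonlinear fit.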

The target in experiment [2] is Muscarinic receptor M1 and M2 (Rattus norvegicus) (UniProt P08482+P10980). Nature of the experiment: The agonist ratio as the ratio of Ki against [3H]QNB to that of [3H]-CD. The experiment is classed as functional.
Experiment [3] concerns the target Muscarinic acetylcholine receptor. Put plainly: Binding activity to the muscarinic acetylcholine receptor in rat cortex, assayed using [3H]CD as a radioligand. Format: tissue-based. Summed up:
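Male Wistar rat cerebral cortex homogenate in 10 mM Na/K phosphate pH 7.4, diluted 1:300 (wet wt/v), ~0.75 mg protein per 2.0 mL. 1 nM radioligand (55.5 Ci/mmol), prepared fresh in buffer. Competitor 10^-12 to 10^-3 M. Nonspecific binding with 10 μM atropine. Rapid filtration on PEI-treated filters, scintillation counting. Apparent Ki by one-site competitive nonlinear regression.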

For experiment [4] the target is unchanged. Put plainly: Binding activity to the muscarinic acetylcholine receptor in rat cortex, assayed using [3H]PZ as a radioligand. Format: tissue-based. The gist of the method:
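Rat (male Wistar, 200-250 g) cortex homogenized in ice-cold Na/K phosphate buffer pH 7.4, diluted 1:400, ~0.55 mg protein per 2.0 mL. 0.1 nM radioligand (84.1 Ci/mmol), made fresh just before use. Unlabeled competitor at final 10^-12 to 10^-3 M. 10 μM atropine for nonspecific. Filtered, counted by liquid scintillation. One-site competitive fit gives apparent Ki.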

The target is the same in experiment [5]. Nature of the experiment: Binding activity to muscarinic acetylcholine receptor in rat heart, assayed using [3H]QNB as a radioligand in the presence of Gpp(NH)p. Summed up: (§2)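 Male Wistar rat heart ventricles flushed, minced, Polytron-homogenized in 10 mM Na/K phosphate pH 7.4, spun 48000 g 15 min 4 °C, resuspended, gauze-filtered, diluted 1:750, 0.15-0.2 mg protein/2.0 mL. 10 μM Gpp(NH)p added to homogenate for line 3. Competitor 10^-12 to 10^-3 M. 10 μM atropine nonspecific. Filtration, scintillation counting. Ki from one-site fit.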

For experiment [6] the target is unchanged. Nature of the experiment: Binding activity to muscarinic acetylcholine receptor in rat heart, assayed using [3H]-QNB as a radioligand. The gist of the method: as §2
Experiment [7] has as its target T1, Muscarinic acetylcholine receptor M1 (Rattus norvegicus) (UniProt P08482).
T1 sequence (whole entry): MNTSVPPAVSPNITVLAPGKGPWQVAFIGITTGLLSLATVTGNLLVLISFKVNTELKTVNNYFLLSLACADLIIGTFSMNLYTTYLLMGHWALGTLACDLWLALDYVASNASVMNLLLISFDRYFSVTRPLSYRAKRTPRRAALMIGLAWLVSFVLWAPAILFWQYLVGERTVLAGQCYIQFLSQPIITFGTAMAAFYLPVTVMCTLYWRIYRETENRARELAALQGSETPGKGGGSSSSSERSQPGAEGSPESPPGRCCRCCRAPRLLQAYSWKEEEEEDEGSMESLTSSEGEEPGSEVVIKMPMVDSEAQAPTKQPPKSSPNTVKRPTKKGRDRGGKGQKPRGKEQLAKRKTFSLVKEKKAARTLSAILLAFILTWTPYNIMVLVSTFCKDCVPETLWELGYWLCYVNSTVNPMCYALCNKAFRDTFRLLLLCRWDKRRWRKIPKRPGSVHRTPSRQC
Put plainly: Muscarinic 1 receptor agonistic activity as the selectivity ratio of Ki against [3H]-QNB to that of [3H]PZ. Format: functional.

The target of experiment [8] is T1, Muscarinic acetylcholine receptor M1 (Rattus norvegicus). Put plainly: Muscarinic 1 receptor agonistic activity as the selectivity ratio of Ki against [3H]-QNB+ Gpp(NH)p to that of [3H]PZ. The experiment is classed as functional.
The target of experiment [9] is T2, Muscarinic acetylcholine receptor M2 (Rattus norvegicus) (UniProt P10980).
T2 sequence (whole entry): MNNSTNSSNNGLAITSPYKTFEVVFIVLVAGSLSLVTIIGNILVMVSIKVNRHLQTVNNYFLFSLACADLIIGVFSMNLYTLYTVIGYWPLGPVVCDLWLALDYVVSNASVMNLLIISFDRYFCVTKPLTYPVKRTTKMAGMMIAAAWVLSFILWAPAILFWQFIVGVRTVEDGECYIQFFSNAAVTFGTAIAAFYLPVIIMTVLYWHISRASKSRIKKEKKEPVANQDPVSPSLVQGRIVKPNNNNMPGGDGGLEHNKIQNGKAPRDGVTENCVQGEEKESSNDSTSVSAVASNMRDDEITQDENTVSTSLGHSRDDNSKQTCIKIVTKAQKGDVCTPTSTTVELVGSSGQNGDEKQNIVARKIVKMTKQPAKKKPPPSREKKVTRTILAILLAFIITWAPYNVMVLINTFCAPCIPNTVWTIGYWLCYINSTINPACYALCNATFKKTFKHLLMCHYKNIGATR
Nature of the experiment: Muscarinic 2 receptor agonistic activity was determined as the selectivity ratio of Ki against [3H]QNB+ Gpp(NH)p to that of [3H]QNB. Format: functional.

The target in experiment [10] is Muscarinic acetylcholine receptor. The description is as §1. Format: tissue-based. The gist of the method: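 Competitor at final 10^-12 to 10^-3 M. 10 μM atropine defines nonspecific binding. Filtration on PEI-soaked GF/B filters, scintillation counting. Apparent Ki from one-site competitive nonlinear fit.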
This is another data set of the same source.

The Ki is the dissociation constant of the complex between target and ligand, obtained from inhibition or displacement.

Take `CN(C)CC#C[C@@H]1CCCN1.Cl.Cl`: the inhibition constant Ki in experiment [1] turned out to be 8.5 µM; in experiment [3], 37.35 µM; in experiment [4], 13.2 µM; in experiment [5] it was 19.1 µM; in experiment [6] it was 20 µM. Moreover, the Ratio in [2] was determined as 0.2; in experiment [7] it was 1.5; in [8], 1.4; in experiment [9], 1.
For `C(#C[C@@H]1CCCN1)CN1CCCC1.Cl.Cl`, the Ki in [1] stood at 2.8 µM; in [3], 5.67 µM; in experiment [4] it was 2.22 µM; in experiment [5], 2.08 µM; in [6], 1.55 µM. The Ratio in experiment [2] came out at 0.5; in [7], 0.7; in experiment [8] it was 0.9; in experiment [9] it was 1.3.
Regarding `CC(=O)N1CCC[C@H]1C#CCN(C)C`, the inhibitory constant (Ki) in [1] stood at 48.9 µM; in experiment [3], 15.5 µM; in [4] it was 40 µM; in [5], 175 µM; in experiment [6] it was 51.7 µM. Moreover, the Ratio was determined as 3.2 in experiment [2], 1.3 in experiment [7], 4.4 in experiment [8] and 3.4 in [9].
`O=CN1CCC[C@H]1C#CCN1CCCC1`: the inhibitory constant (Ki) in experiment [1] turned out to be 4.59 µM; in [3], 4.88 µM; in experiment [4], 1.23 µM; in experiment [5] it was 77 µM; in [6], 7.62 µM. Moreover, the Ratio in experiment [2] worked out at 1; in experiment [7], 6.2; in experiment [8] it was 62; in experiment [9], 10.
Turning to `CC(=O)N1CCC[C@H]1C#CC[N+](C)(C)C`, the inhibitory constant (Ki) in [1] worked out at 20.9 µM; in experiment [3], 4.15 µM; in experiment [4] it was 13.9 µM; in [5], 47.1 µM; in experiment [6], 16.4 µM. Besides, the Ratio in [2] is 5; in experiment [7], 1.2; in experiment [8] it was 3.4; in experiment [9], 2.9.
`CC(=O)N1CCC[C@H]1C#CCN1CCCC1.Cl`: the Ki in experiment [1] was 4.96 µM; in experiment [3] it was 2.55 µM; in experiment [4] it was 2.06 µM; in experiment [5] it was 22.6 µM; in experiment [6] it was 15.5 µM. Also, the Ratio in [2] is 1.9; in [7], 7.5; in experiment [8], 11; in experiment [9], 1.5.
`CN(C)CC#C[C@@H]1CCCN1C(=O)OC(C)(C)C`: the Ratio in experiment [2] was 3.5; in experiment [7] it was 1.5; in [8], 1.6; in [9], 1.1. The Ki in experiment [3] amounted to 3.3 µM; in [4] it was 9.04 µM; in experiment [10] it was 11.4 µM; in experiment [5], 14.1 µM; in experiment [6], 13.4 µM.
As for `Cl.O=C(N1CCC[C@@H]1C#CCN1CCCC1)C(F)(F)F`, the Ratio in [2] stood at 0.8; in experiment [7] it was 8.8; in [8] it was 7.6; in experiment [9] it was 0.9. The Ki in experiment [3] was found to be 0.44 µM; in experiment [4], 0.14 µM; in [10], 0.36 µM; in [5], 1.07 µM; in experiment [6], 1.23 µM.
